The nature of assay [1]: Her2 expression decrease, cell viability multiplex – SKBR3 breast tumor cells, AlphaScreen, ATP viability, primary screen (AID 461;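 active = Her2 level under about 52% in both replicate screens, with viability over 70% of control, limit read from the data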;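 for Her2 level: lower value means less Her2 protein in the cells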;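 for viability: percent of carrier control wells set as 100% viability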). As to conditions: SKBR3 Her2 protein level, 18-24 h, measured here: SKBR3 viability, ATP luminescence, at 10 µM. (In general: Alpha assays give light when donor and acceptor beads are brought close together.)
Assay [2] deals with Receptor tyrosine-protein kinase erbB-2 (Homo sapiens) (UniProt P04626). The description is as above. As to conditions: 18-24 h, at 10 µM, stronger effect = lower value.
Assay [3] in a line: reduced viability of SK-BR-3 breast cancer cells – cell-based, 24 h, human, pilot screen (AID 572;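 active = viability at or below 10% of carrier control in both of two separate runs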;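 note: compound exposure lasted between 18 and 24 h rather than exactly 24 h; 100% = carrier-treated control wells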). As to conditions: SK-BR-3 viability, CellTiter-Glo luminescence, at 10 µM, stronger effect = lower value.
Assay [4] in a line: HUVEC growth inhibition – cell-based, human, primary screen (AID 575;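 active = viability at or below 30% in both replicate assays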;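 note: 100% = median of untreated cell wells with 0.1% DMSO on each plate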). As to conditions: HUVEC proliferation, CellTiter-Glo luminescence, 72 h; at 10 µM; stronger effect = lower value. The essentials:
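material = primary HUVEC, no more than 12 passages | input = 1250 cells per well | controls = vehicle and MePR control wells | measured by = CTG luminescence | times = 72 h compound incubation | format = collagen-coated 384-well format | read-out = % viability vs DMSO wells | doses = single 10 µM dose, 0.1% DMSO, from 5x medium stock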

A short description of assay [5]: H69AR cell proliferation blockers – human, duplicate replicates, primary screen (AID 580).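 Note: 100% = mean luminescence of untreated wells and 0% = no signal.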 As to conditions: H69AR lung tumor cells viability, ATP luminescence, 72 h; at 10 µM; stronger effect = lower value.
The nature of assay [6]: MRP1 drug-resistance reversers in H69AR cells – cell-based, doxorubicin co-treatment, pilot screen (AID 601;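 active = viability loss from added drug above about 55%, and viability with drug at most 40%, in both replicates, limit read from the data, passing the limit was not always enough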). As to conditions: CellTiter-Glo, 72 h, at 10 µM; for differential viability (reversal): stronger effect = higher value. A general note: Cellular ATP, detected with luciferase, serves as a proxy for viable cell number.
Assay [7] is described as follows: yeast transport mutant growth inhibition pilot in 384-well plates, post-Golgi transport modulator project (AID 636; in the data active = inhibition above about 31%). As to conditions: absorbance 615 nm, about 18 h, stronger effect = higher value.
Assay [8] can be described thus: growth suppression of yeast trafficking mutant, preliminary HTS, modulators of trafficking downstream of Golgi apparatus project, 1536-format plate, OD 615 nm (AID 637; in the data active = inhibition above about 30%). As to conditions: yeast transport mutant growth, absorbance 615 nm, 18 h; stronger effect = higher value.
Where [9] appears, read: H69AR cells + 2 uM doxorubicin, measured here: viability with 2 uM doxorubicin, stronger effect = lower value.
Where [10] appears, read: H69AR cells, compound alone cytotoxicity.

Activity calls are given as the source filed them.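 Rule for the calls, unless noted: active = viability at or under a set limit in both replicates, limit being median viability minus 3 SD (cut at about 48% in these data, passing the limit was not always enough); inconclusive = at or under the limit in just one replicate; inactive = at or above the limit in both replicates.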

Broadly, the viability is a read-out of living cells in per cent, often relative to untreated cells. By inhibition is commonly meant the drop in the measured response relative to a control, in per cent.

Chain of Receptor tyrosine-protein kinase erbB-2 (Homo sapiens) (P04626 whole entry, looked up): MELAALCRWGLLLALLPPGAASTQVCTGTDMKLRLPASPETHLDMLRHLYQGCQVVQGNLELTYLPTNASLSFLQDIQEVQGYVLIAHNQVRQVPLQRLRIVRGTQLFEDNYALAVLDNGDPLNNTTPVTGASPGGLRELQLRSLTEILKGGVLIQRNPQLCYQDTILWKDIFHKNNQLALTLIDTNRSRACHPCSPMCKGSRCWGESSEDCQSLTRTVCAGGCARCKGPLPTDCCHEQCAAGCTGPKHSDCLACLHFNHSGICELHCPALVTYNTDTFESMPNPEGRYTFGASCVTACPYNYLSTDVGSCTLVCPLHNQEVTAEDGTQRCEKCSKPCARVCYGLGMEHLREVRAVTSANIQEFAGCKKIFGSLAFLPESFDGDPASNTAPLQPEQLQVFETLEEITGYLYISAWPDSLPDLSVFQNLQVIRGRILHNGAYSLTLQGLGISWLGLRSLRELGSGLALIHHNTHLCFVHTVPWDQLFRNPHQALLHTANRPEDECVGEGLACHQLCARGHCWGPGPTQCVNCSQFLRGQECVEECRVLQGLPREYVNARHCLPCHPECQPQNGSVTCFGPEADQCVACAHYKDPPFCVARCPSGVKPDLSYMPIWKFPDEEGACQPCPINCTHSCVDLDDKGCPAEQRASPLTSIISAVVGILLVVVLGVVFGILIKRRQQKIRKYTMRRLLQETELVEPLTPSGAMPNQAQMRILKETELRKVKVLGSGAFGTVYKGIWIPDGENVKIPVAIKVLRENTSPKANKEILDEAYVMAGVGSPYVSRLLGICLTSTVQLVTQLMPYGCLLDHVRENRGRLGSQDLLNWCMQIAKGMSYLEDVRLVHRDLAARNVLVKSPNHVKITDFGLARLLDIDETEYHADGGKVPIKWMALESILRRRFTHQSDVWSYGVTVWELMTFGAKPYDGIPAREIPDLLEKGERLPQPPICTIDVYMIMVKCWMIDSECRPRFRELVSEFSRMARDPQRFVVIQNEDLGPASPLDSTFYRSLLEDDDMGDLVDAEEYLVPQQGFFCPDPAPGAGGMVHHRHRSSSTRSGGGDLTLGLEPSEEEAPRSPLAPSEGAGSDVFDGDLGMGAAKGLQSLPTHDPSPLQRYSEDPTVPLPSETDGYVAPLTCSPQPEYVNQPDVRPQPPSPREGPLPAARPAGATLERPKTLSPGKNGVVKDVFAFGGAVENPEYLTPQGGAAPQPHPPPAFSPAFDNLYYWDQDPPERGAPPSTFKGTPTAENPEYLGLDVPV

With `CC(C)N(O)C(=O)NC(C)(C)C`, the viability in assay [1] was 110%; in assay [3] it was 110% (inactive); in assay [4] it was 97.8% (inactive); in assay [5], 93.8% (inactive); in assay [6] (setting [9]), 98.9%; in assay [6] (setting [10]), 93.8%. Also, the Her2 level in assay [2] was 99% (inactive). The differential viability (reversal) in assay [6] (H69AR cells + 2 uM doxorubicin) is -5.12% (inactive). Further, the inhibition in assay [7] is -2.8% (inactive); in assay [8] it was 5% (inactive).
Consider `Cc1ccc(CCNC(=O)C2CCN(S(=O)(=O)c3cccc4nsnc34)CC2)cc1`, for which the viability was 93.5% in assay [1]; 93.5% (inactive) in assay [3]; 107% (inactive) in assay [4]; 95.6% (inactive) in assay [5]; 99.2% in assay [6] (setting [9]); 95.6% in assay [6] (setting [10]). In addition, in assay [2], the Her2 level is 108% (inactive). Moreover, in assay [6] (H69AR cells + 2 uM doxorubicin), the differential viability (reversal) was -3.61% (inactive). Moreover, the inhibition in assay [7] was 2.13% (inactive); in assay [8] it was 0.33% (inactive).
For the molecule `CC(C)(C)NC(=O)COC(=O)c1snc(C(=O)NC2CCCCC2)c1N`, the viability in assay [1] was 86%; in assay [3], 86% (inactive); in assay [4], 51.9% (inactive); in assay [5] it was 101% (inactive); in assay [6] (setting [9]) it was 88.1%; in assay [6] (setting [10]) it was 101%. Further, in assay [2], the Her2 level was 75% (inactive). Besides, in assay [6] (H69AR cells + 2 uM doxorubicin), the differential viability (reversal) is 12.7% (inactive). Also, the inhibition is -0.95% (inactive) in assay [7] and 1.59% (inactive) in assay [8].
Consider `Cc1cc(C(=O)CSCCCn2c(=O)[nH]c3ccccc32)c(C)n1C`, for which the viability in assay [1] was 105%; in assay [3], 105% (inactive); in assay [4], 110% (inactive); in assay [5] it was 98.1% (inactive); in assay [6] (setting [9]), 88.7%; in assay [6] (setting [10]), 98.1%. Moreover, the Her2 level in assay [2] was 98% (inactive). For the same molecule, the differential viability (reversal) in assay [6] (H69AR cells + 2 uM doxorubicin) is 9.45% (inactive). Further, the inhibition was 0.41% (inactive) in assay [7] and -5.08% (inactive) in assay [8].
`O=c1c2[nH]c3cccc(Cl)c3c2ncn1CCN1CCCCC1`: the viability in assay [1] was 103%; in assay [3] it was 103% (inactive); in assay [4] it was 101% (inactive); in assay [5] it was 92.6% (inactive); in assay [6] (setting [9]), 88.6%; in assay [6] (setting [10]), 92.6%. In addition, the Her2 level in assay [2] was 83.5% (inactive). In addition, the differential viability (reversal) in assay [6] (H69AR cells + 2 uM doxorubicin) is 4.01% (inactive). For the same molecule, the inhibition was -4.13% (inactive) in assay [7] and 0.49% (inactive) in assay [8].
As for `COc1ccc(N2CCN(C(=O)CCNS(=O)(=O)c3ccc(Br)s3)CC2)cc1`, the viability in assay [1] is 64%; in assay [3] it was 64% (inactive); in assay [4] it was 80.1% (inactive); in assay [5], 88.7% (inactive); in assay [6] (setting [9]), 92.3%; in assay [6] (setting [10]), 88.7%. For the same molecule, the Her2 level in assay [2] is 91.5% (inactive). Moreover, the differential viability (reversal) in assay [6] (H69AR cells + 2 uM doxorubicin) is -3.66% (inactive). Moreover, the inhibition in assay [7] is -4.55% (inactive); in assay [8], 6.72% (inactive).
On to `COC(=O)c1cc(Oc2ccc(C(=O)OC)cc2N)cc(C(=O)OC)c1`, for which the viability in assay [1] is 95%; in assay [3], 95% (inactive); in assay [4], 99.1% (inactive); in assay [5] it was 96.5% (inactive); in assay [6] (setting [9]), 99.2%; in assay [6] (setting [10]), 96.5%. Moreover, the Her2 level in assay [2] was 100% (inactive). Also, the differential viability (reversal) in assay [6] (H69AR cells + 2 uM doxorubicin) was -2.62% (inactive). Moreover, the inhibition in assay [7] was -1.32% (inactive); in assay [8] it was -5.82% (inactive).
Turning to `Cc1sc2nc(SCc3nc4ccccc4[nH]3)n(Cc3ccco3)c(=O)c2c1C`, the viability in assay [1] is 96.5%; in assay [3] it was 96.5% (inactive); in assay [4], 91.7% (inactive); in assay [5], 84.6% (inactive); in assay [6] (setting [9]), 76.6%; in assay [6] (setting [10]), 84.6%. The Her2 level in assay [2] was 92.5% (inactive). Moreover, the differential viability (reversal) in assay [6] (H69AR cells + 2 uM doxorubicin) was 8.02% (inactive). For the same molecule, the inhibition in assay [7] is -0.13% (inactive); in assay [8], -1.8% (inactive).
Regarding `CCn1c(CSc2nnc(-c3cccnc3)n2-c2ccccc2C)nc2cc(C(=O)O)ccc21`, the viability in assay [1] was 95.5%; in assay [3], 95.5% (inactive); in assay [4] it was 94% (inactive); in assay [5], 99.1% (inactive); in assay [6] (setting [9]), 87.8%; in assay [6] (setting [10]) it was 99.1%. Further, in assay [2], the Her2 level was 109% (inactive). For the same molecule, the differential viability (reversal) in assay [6] (H69AR cells + 2 uM doxorubicin) was 11.4% (inactive). The inhibition in assay [7] is -3.56% (inactive); in assay [8], -7.3% (inactive).
As for `Cc1ccc(CNC(=O)C2CCN(S(=O)(=O)c3cccs3)CC2)o1`, the viability in assay [1] is 138%; in assay [3], 138% (inactive); in assay [4], 89.5% (inactive); in assay [5] it was 81% (inactive); in assay [6] (setting [9]) it was 74.6%; in assay [6] (setting [10]), 81%. Further, the Her2 level in assay [2] is 87% (inactive). For the same molecule, the differential viability (reversal) in assay [6] (H69AR cells + 2 uM doxorubicin) was 6.39% (inactive). The inhibition was -4.68% (inactive) in assay [7] and 4.76% (inactive) in assay [8].
On to `CC(C)(C)c1ccc(OCC(=O)O)cc1`, for which the viability in assay [1] was 102%; in assay [3], 102% (inactive); in assay [4], 108% (inactive); in assay [5], 104% (inactive); in assay [6] (setting [9]), 91%; in assay [6] (setting [10]) it was 104%. Further, the Her2 level in assay [2] is 96.5% (inactive). For the same molecule, the differential viability (reversal) in assay [6] (H69AR cells + 2 uM doxorubicin) is 13.4% (inactive). The inhibition was -5.73% (inactive) in assay [7] and 8.69% (inactive) in assay [8].
As for `Cc1ccc(-c2nnc(SC(C)C#N)n2N)cc1` (stereo not given), the viability was 108% in assay [1]; 108% (inactive) in assay [3]; 88.5% (inactive) in assay [4]; 92.3% (inactive) in assay [5]; 83.1% in assay [6] (setting [9]); 92.3% in assay [6] (setting [10]). In addition, in assay [2], the Her2 level is 83% (inactive). Besides, the differential viability (reversal) in assay [6] (H69AR cells + 2 uM doxorubicin) is 9.2% (inactive). The inhibition was -5.68% (inactive) in assay [7] and 4.44% (inactive) in assay [8].
Regarding `CCOC(=O)N1CCN(C(=O)c2ccc(N3C(=O)CCC3=O)cc2)CC1`, the viability in assay [1] is 110%; in assay [3], 110% (inactive); in assay [4] it was 104% (inactive); in assay [5], 105% (inactive); in assay [6] (setting [9]), 87.6%; in assay [6] (setting [10]) it was 105%. Further, the Her2 level in assay [2] was 110% (inactive). Moreover, the differential viability (reversal) in assay [6] (H69AR cells + 2 uM doxorubicin) was 17.4% (inactive). Also, the figures for the inhibition in assay [7] and in assay [8] were -7.03% (inactive) and -9.83% (inactive), respectively.
Take `COc1ccc(S(=O)(=O)Cc2ccc(C(=O)N3CCN(Cc4ccccc4)CC3)o2)cc1`: the viability in assay [1] was 86.5%; in assay [3], 86.5% (inactive); in assay [4], 95% (inactive); in assay [5], 84.9% (inactive); in assay [6] (setting [9]), 85.6%; in assay [6] (setting [10]) it was 84.9%. For the same molecule, the Her2 level in assay [2] is 102% (inactive). The differential viability (reversal) in assay [6] (H69AR cells + 2 uM doxorubicin) is -0.78% (inactive). The inhibition in assay [7] is -1.41% (inactive); in assay [8] it was 0.5% (inactive).
